# Compound activity as filed in PubChem BioAssay.
# The sample as a whole holds a higher share of hits than the screen did.
# CDK5 inh – inhibitors of human CDK5/p35 kinase | inhibition, % at 10 µM | AID 488839 | actives 0.01% (n = 330,000) | Recombinant CDK5/p35, ADP-Glo luminescence, 60 min | Q00535+Q15078;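 active = highest replicate inhibition of at least 50% and at least 75% of replicates reaching 50%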;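 note: plate controls were DMSO neutral control for no effect and GW8510 at 10 µM for full effect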
# Dyrk1A ADPGlo – inhibitors of rat Dyrk1A kinase; actives 0.43% (n = 310,000); inhibition, % at 12.5 µM; Q63470; ADP-Glo luminescence, NFATc1 peptide; in the data active = inhibition above about 50%;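 note: plate controls were vehicle with enzyme for no effect and no enzyme for full effect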
# GSK3 alpha inh – blocks human GSK-3 alpha kinase | AID 2650 | actives 0.1% (n = 320,000) | inhibition, % at 10 µM | ADP-Glo luminescence, 60 min;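 active = more than half of replicates show inhibition above 20%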;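 note: GST-tagged GSK-3 alpha with peptide substrate and 25 µM ATP; 0% = DMSO neutral wells and 100% = GW8510 positive control wells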
# Target sequence (P49840 whole entry, looked up): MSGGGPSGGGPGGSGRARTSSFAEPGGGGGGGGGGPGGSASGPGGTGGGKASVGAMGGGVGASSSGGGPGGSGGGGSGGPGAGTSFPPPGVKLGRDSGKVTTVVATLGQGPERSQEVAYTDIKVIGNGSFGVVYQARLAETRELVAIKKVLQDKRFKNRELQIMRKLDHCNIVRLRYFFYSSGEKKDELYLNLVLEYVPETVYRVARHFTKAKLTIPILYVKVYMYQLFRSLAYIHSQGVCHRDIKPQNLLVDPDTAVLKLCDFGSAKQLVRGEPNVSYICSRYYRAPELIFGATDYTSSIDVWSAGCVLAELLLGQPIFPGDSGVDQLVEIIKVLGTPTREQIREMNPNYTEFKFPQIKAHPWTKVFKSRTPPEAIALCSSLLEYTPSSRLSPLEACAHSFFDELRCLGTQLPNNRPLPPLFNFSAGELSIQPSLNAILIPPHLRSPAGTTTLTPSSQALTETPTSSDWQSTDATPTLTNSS
# GSK3B inh – inhibitors of human GSK3beta kinase | P49841 | actives 0.038% (n = 300,000) | GST-GSK3beta kinase, ADP-Glo luminescence, 60 min; stronger effect = lower value | activity score (negative = inhibition), % at 10 µM;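 active = more than half of replicate wells score below -50%, meaning over 50% inhibition versus plate controls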;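 note: 0% = median DMSO wells and -100% = median GW8510 positive control wells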
#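 Test system: GST-tagged human GSK3beta kinase, cell-free; evaluation: activity score scaled between in-plate DMSO and GW8510 controls; measured by: ADP-Glo luminescence; incubation: 60 min reaction, RT; benchmarks: DMSO and 20 µM GW8510; reagent: peptide substrate plus 25 µM ATP (final); medium: Tris/MgCl2 kinase buffer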
# STK33 inh – blocks human STK33 kinase activity | Q9BYT3 | actives 0.073% (n = 320,000) | inhibition, % at 10 µM | purified STK33, MBP phosphorylation, ADP-Glo luminescence;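 active = inhibition at or above 25%, using the most active replicate where run in duplicate; inactive = inhibition below 25%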
# ADP-Glo artifact – interferes with ADP-Glo luciferase readout without Dyrk1A; shares compounds with Dyrk1A ADPGlo; ADP-Glo luciferase artifact assay, no Dyrk1A, luminescence; AC50, µM (doses to about 12 µM), inactives show top-dose activity change, negative = inhibition; 1,300 tested, under 10 active;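 active = fitted half-maximal dose AC50 no more than ten times the top valid tested dose, with luminescence dropping as dose rises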
# Starred values were filed as active, the others as inactive; · = no result given.
SMILES,CDK5 inh,Dyrk1A ADPGlo,GSK3 alpha inh,GSK3B inh,STK33 inh,ADP-Glo artifact
CCCNC(=O)c1cc(S(=O)(=O)N2CCCCC2)c[nH]1,-0.9,1.8,-1.9,3.8,-1.2,·
CCn1cnc2scc(-c3ccc(OC)cc3)c2c1=O,0.4,42.2,-1.7,2.3,1.2,·
Cc1c(C(=O)O)cccc1-n1c(C)cc(/C=N/Nc2ccc([N+](=O)[O-])cn2)c1C,6.5,58.8*,34.8,-8.8,9.5,9.1%
Cc1ccnc(Nc2nc(-c3ccc(O)c(O)c3)cs2)c1,5.7,54.1*,8.3,·,10.0,6.0%
O=c1[nH]c(=S)c2[nH]c(=S)n(-c3ccccc3)c2[nH]1,4.5,3.0,·,·,·,·
COc1cc(O)c2c(=O)c3c(O)ccc(O)c3oc2c1,2.5,68.2*,·,·,·,11.3%
Cc1c(Br)c(=O)oc2c(Br)c(O)ccc12,-0.1,77.3*,0.1,1.2,-1.4,8.8%
O=C(Nc1ccc2ccccc2c1)c1ccccc1F,0.7,15.3,-5.6,-1.8,1.4,·
Cc1cc(N)c2ccccc2n1,-0.6,-1.9,-1.3,0.5,-0.2,·
Cc1ccc(S(=O)(=O)N2CCCN(C(=O)c3ccc(-n4nccc4C)cc3)CC2)cc1,1.1,20.0,·,·,·,·
Cc1ccc(-c2nn(-c3ccccc3)cc2CO)cc1,0.1,0.5,-1.6,1.3,-1.4,·
CCC(C)CCN1C(Nc2ccccc2)=NC[C@@H]1Cc1ccccc1 (stereo partly specified),0.4,57.0*,-2.6,1.4,-0.9,8.7%
COc1ccc2c(c1)[nH]c1c(Cl)ncnc12,3.4,64.9*,·,-9.5,·,11.4%
CNC(=O)c1cc2c(s1)-c1ccccc1CC2,0.7,52.8*,5.2,-1.5,3.9,10.2%
C=C1CC(Cn2cc(Br)c(=O)[nH]c2=O)(c2ccc(-c3ccccc3)cc2)OC1=O (stereo unspecified),1.2,2.8,·,·,·,·
CC(=O)N1CCN(S(=O)(=O)c2cccc(C(=O)OCc3ccc(C(C)(C)C)cc3)c2)CC1,-1.3,-0.8,·,·,·,·
Nc1cc2ccncc2c2ccccc12,5.4,73.4*,0.6,-2.3,19.5,8.9%
COc1ccc(Cl)cc1S(=O)(=O)NC(C)C(=O)NCCN1CCOCC1 (stereo unspecified),1.2,4.4,·,·,·,·
CC(C)(C)OC(=O)N(CCc1ccccc1)Cc1ccc(OCc2cccc(NC(=O)C3CCC3)c2)cc1,0.6,9.7,·,·,·,·
O=C1CCCc2c1oc1c2CCCC1,0.2,·,·,·,·,·
C=C1[C@@H](CCO)N(S(=O)(=O)C(C)(C)C)C[C@@H]1C,-1.6,·,·,·,·,·
COC(=O)c1c(-c2ccc(S(C)(=O)=O)cc2)sc2ccc(OC)cc12,1.1,51.4*,-1.9,·,0.0,9.8%
COc1ccc(C(=O)N(Cc2nc(-c3ccc(C)cc3)no2)C(C)C)cc1OC,1.3,61.1*,-3.2,0.5,0.8,7.6%
CCCN1CCN(c2ncnc3scc(C4COc5ccccc5O4)c23)CC1 (stereo unspecified),0.6,56.8*,7.1,-3.5,3.5,8.5%
Oc1ccc(C(=Nc2ccccc2)c2ccccc2)c(O)c1,1.5,6.2,·,·,·,·
SMILES,CDK5 inh,Dyrk1A ADPGlo,GSK3 alpha inh,GSK3B inh,STK33 inh,ADP-Glo artifact
COc1ccc(-c2cc(=O)[nH][nH]2)cc1,1.9,62.8*,0.8,-5.8,0.7,8.2%
Cc1nc2ccc3[nH]snc3c2n1,4.0,55.1*,15.5,-10.6,4.6,6.9%
Cc1ccc2[nH]c3c(Cl)ncnc3c2c1,0.5,16.9,-2.0,3.2,2.9,·
Oc1ccc(Nc2nc(-c3ccccc3)nc3ccccc23)cc1,0.3,85.5*,-1.0,-0.2,2.3,7.6%
O=C(Nc1ccc2cn[nH]c2c1)c1c(Cl)cccc1Cl,4.0,51.5*,9.5,-0.9,7.9,10.3%
COc1ccc(O)c(-c2cc(-c3cccs3)[nH]n2)c1,-0.3,69.7*,0.8,2.2,2.3,8.2%
O=C(N/N=C/c1ccc(F)c(F)c1)c1cc2c(s1)-c1ccccc1CC2,-1.8,-0.4,-2.2,0.1,0.4,·
Cc1[nH]nc2c1-c1nc3ccccc3nc1C(C)(C)C2,38.6,79.8*,36.2,-5.3,10.1,8.6%
CC(C)(CC1(C)NC(=O)NC1=O)OCc1ccccc1 (stereo unspecified),-0.6,-5.8,·,·,·,·
CCOC(=O)C(=O)NC1CC=CCC1c1ccc2c(c1)OCO2 (stereo unspecified),-0.6,-2.5,·,·,·,·
Cc1ccc(S(=O)(=O)Oc2cccc([N+](=O)[O-])c2)cc1,2.7,-2.3,·,·,·,·
COc1ccc(O)c(-c2cc(-c3ccccc3Cl)[nH]n2)c1,1.6,53.3*,-0.9,-2.2,-2.7,8.3%
CCCCN1CC(C)(C)Oc2cccc(F)c2S1(=O)=O,0.7,6.6,·,·,·,·
COC(=O)NNC(=O)COc1ccc(Cl)cc1,0.0,84.2*,1.2,1.8,-1.1,6.9%
O=C(Nc1ccc2cn[nH]c2c1)c1ccccc1F,2.0,54.2*,-1.0,-3.8,-1.9,9.7%
NC(=O)c1cc(Br)cc2c3c([nH]c12)CCCC3,1.3,55.0*,35.9,2.8,8.8,6.9%
Cc1ccc(-c2csc3ncnc(SCC(=O)O)c23)cc1,0.3,76.1*,-0.3,4.3,6.0,8.5%
CCCCCC1CC(CC(C)C(=O)Nc2nncs2)C(=O)O1 (stereo unspecified),-0.3,56.6*,0.9,-2.1,-2.8,8.8%
CC(O)C1CCC2C3CCC4CC(O)CCC4(C)C3C(=O)CC12C (stereo unspecified),-1.4,-1.9,·,·,·,·
CC(=O)c1ccc(NC(=S)Nc2ccc3cn[nH]c3c2)cc1,5.4,56.9*,-1.0,-7.3,5.4,8.4%
O=C1[C@H]2[C@H](C=CC[C@H]2C(=O)N2CCOCC2)CCN1Cc1ccccc1,0.3,53.1*,-0.6,2.2,-0.3,9.8%
O=C(CN1CCCCC1)Nc1ccc(S(=O)(=O)c2ccc(NC(=O)CN3CCCCC3)cc2)cc1,1.5,-0.5,·,·,·,·
Cc1nnc2c3ccccc3c(-c3ccc(O)cc3)nn12,-1.3,-1.8,·,1.5,-0.3,·
Cc1nc2c(ccc3nc(NC(=O)Cc4ccccc4)sc32)s1,1.2,67.6*,4.5,-6.9,15.2,6.0%
Cc1cc(/C=N/Nc2ccc([N+](=O)[O-])cn2)c(C)n1-c1ccccc1,0.4,5.5,-1.6,3.6,-1.3,·
CN(c1ccc(F)cc1)S(=O)(=O)c1ccc(Cl)c(C(=O)NCC2(N3CCOCC3)CCCCC2)c1,-0.9,-6.1,·,·,·,·
O=C1C(=O)c2c(ccc3ccccc23)-c2ccccc21,1.2,3.7,·,·,·,·
CC12CCC(O)CC1=CCC1C2CCC2(C)C(c3ccn[nH]3)CCC12 (stereo unspecified),-0.4,5.8,·,·,·,·
C=CCSC1=NC(=O)/C(=C/c2cccs2)S1,-0.2,76.2*,9.2,·,-1.2,8.4%
